Screening data (PubChem)
MT stabilizer = microtubule stabilizers in HeLa cells, primary screen, imaging, high-content imaging. HeLa tubulin immunostaining HCS, 24 h; share of cells brighter than vehicle mean+2SD. 0.83% of 200,000 active. AID 2205, 2009. % tubulin-high responders, % at 10 µM;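 active means plate Z-score above 3 for both tubulin-high and condensed-nucleus cell shares, with cell loss under 80%, at 10 µM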;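 further: anti alpha tubulin signal scored within the nucleus-defined area of each cell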
bCat nuc transl = modulators of beta-catenin nuclear translocation, primary screen, imaging, HeLa cells, immunofluorescence, high-content; 0.3% of 190,000 active; AID 1665, 2009; nuclear translocation activity, % at 5 µM;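 active means nuclear translocation activity above 50% at 5 µM, with a well cell count of 50 or more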;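 further: per-cell ratio of nuclear to cytoplasmic median beta-catenin stain intensity; plate controls were DMSO negative control for no effect and GSK-3 inhibitor IX positive control for full effect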
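System: HeLa cells, endogenous beta-catenin; compound dosing: 5 µM primary single dose, 0.1% DMSO, 0.02–20 µM confirmation series; incubation: 24 h compound exposure at 37°C, 5% CO2; signal: beta-catenin immunofluorescence imaging with DAPI; evaluation: % activation, nuclear-to-cytoplasmic median beta-catenin signal ratio per cell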
ROMK primary = ROMK potassium channel modulators, primary screen, cell-based, thallium flux, MLSMR library | B-score at 10 µM | Tet-inducible ROMK, thallium flux fluorescence; actives lie on both sides | AID 1918, 2009 | 2% of 130,000 active;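 active means signal ratio slope over the read window, or its plate-corrected B-score, at least 3 SD from the plate mean, either direction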;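 further: B-score of the F/F0 ratio slope over 7 to 12 s after thallium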
Target sequence (P48048 whole entry, looked up): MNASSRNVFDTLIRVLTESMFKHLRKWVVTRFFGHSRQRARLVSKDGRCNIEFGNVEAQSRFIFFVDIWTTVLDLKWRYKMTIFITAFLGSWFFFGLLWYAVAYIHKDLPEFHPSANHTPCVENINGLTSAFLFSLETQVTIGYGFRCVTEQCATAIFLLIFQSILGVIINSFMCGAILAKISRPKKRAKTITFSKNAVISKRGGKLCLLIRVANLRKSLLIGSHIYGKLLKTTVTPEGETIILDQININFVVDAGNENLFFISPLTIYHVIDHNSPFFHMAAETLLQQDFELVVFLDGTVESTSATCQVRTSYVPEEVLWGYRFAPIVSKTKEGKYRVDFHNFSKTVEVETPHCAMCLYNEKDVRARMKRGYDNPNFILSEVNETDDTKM
The depositor's hits bear a star; nt = no result given. Hits are enriched below; roughly 1.9% of the tested compounds scored in any of these assays.

SMILES	MT stabilizer	bCat nuc transl	ROMK primary
COc1ccc(NC(=O)N(Cc2cc3ccc(OC)cc3[nH]c2=O)CC2CCCO2)cc1 (centres undefined)	12.7*	0.8	0.764
O=C(CSc1ccc(F)cc1)NC1CCCCC1	6.0	-3.9	-0.0941
O=C(CSc1ccc2nnc(-c3ccc(F)cc3)n2n1)NCC1CCCO1 (centres undefined)	4.9	-3.0	0.949
CCOCCCNC(=O)/C(C#N)=C/c1cc(Br)c(O)c(Br)c1	nt	50.2*	nt
Cc1ccc2c(c1C)OC(=O)CC2(C)C	2.6	0.4	nt
Cc1noc(C)c1COc1ccc(CC(=O)NC2CCCCCC2)cc1	4.9	-0.6	-0.5
Cc1ccccc1CSc1nccn1-c1ccccc1	3.3	nt	nt
CCOc1ccc(-c2nnc3n2N=C(c2ccc(OC)cc2)CS3)cc1	4.6	0.7	0.585
N/C(=N\OC(=O)c1ccccc1Cl)c1ccccn1	2.0	nt	nt
COC(=O)c1ccc(CNC(=O)COC(=O)C2CC3C=CC2C3)cc1 (centres undefined)	3.8	1.5	0.753
COc1ccc(C(=O)N2CCOC2CNC(=O)C(=O)NCc2ccc(Cl)cc2)cc1 (centres undefined)	1.4	0.8	-1.49
CCOC(=O)c1cc([N+](=O)[O-])c([N+](=O)[O-])cc1NC(C)=O	4.3	3.0	-1.56
CC(=O)c1ccc(Nc2cc(C)nc3ccccc23)cc1	27.4*	42.9	-0.0243
CSc1nnc(C(C)c2ncc(C(F)(F)F)cc2Cl)n1C (centres undefined)	2.6	-2.6	0.811
CN(C(=O)CSc1nnc(-c2cccnc2)n1-c1ccccc1F)C1CCS(=O)(=O)C1 (centres undefined)	2.3	-1.0	-0.247
Cc1ccc(C2CC(C(F)(F)F)n3nc(C(=O)NCC4CCCO4)cc3N2)cc1 (centres undefined)	1.7	-4.4	nt
Cc1ccc(C)c(OCC(=O)N/N=C/c2c(C)nn(-c3ccccc3)c2Cl)c1	21.5*	-2.1	2.04
S=c1[nH]cnc2scc(-c3ccccc3)c12	5.5	-1.5	6.15*
CC(C)NC(=O)NC(=O)COC(=O)c1ccc(F)cc1F	8.7	-3.1	nt
Cc1ccc(C(=O)c2cc([N+](=O)[O-])ccc2N2CCOCC2)cc1C	19.5*	9.6	1.24
COc1ccc(-c2[nH]ncc2N=Nc2cc(C)cc(C)c2)cc1	16.1*	11.5	0.124
C=CCn1c(SCC(=O)NC(=O)c2cccc([N+](=O)[O-])c2)nnc1-c1ccccc1F	5.6	-1.8	-0.282
Cc1c(NC(=O)/C(C#N)=C\c2cccs2)c(=O)n(-c2ccccc2)n1C	2.8	-2.7	nt
COc1cc(/C=C(\C#N)c2nc3ccccc3n2C)cc(OC)c1O	1.5	-3.3	-4.14*
O=C(NN1CCN(Cc2ccccc2)CC1)c1ccc(N2CCOCC2)c([N+](=O)[O-])c1	1.7	0.4	0.79
SMILES	MT stabilizer	bCat nuc transl	ROMK primary
Cc1ccc(C)c2c(N)c3c(nc12)CCCCC3 (tested in a mixture with another compound)	3.5	-1.6	0.366
COc1ccccc1S(=O)(=O)Cc1ccc(C(=O)N2CCN(c3cccc(Cl)c3)CC2)o1	47.6*	43.5	nt
CCCCCc1cc(=O)oc2c(C(CCN3CCCCC3)c3ccc(OC)cc3)c(OC)cc(OC)c12 (centres undefined)	nt	-2.9	nt
COc1ccc(-n2c(C)cc(C(=O)CN3C(=O)NC4(CCCc5sccc54)C3=O)c2C)cc1 (centres undefined)	1.9	-2.1	-0.619
CCCCc1nc2sc3c(SCC(=O)NCc4ccco4)ncnc3c2c2c1CCC2	33.0*	17.0	nt
CCCSc1ccc2nc(NC(=O)OC)[nH]c2c1	20.0*	nt	nt
COc1ccc(-c2nnc(Nc3nc4c(OC)cccc4s3)o2)c(OC)c1	10.2	11.2	7.32*
CCN(CC)c1ccc(C(=O)NC(=S)N2CCN(Cc3ccc4c(c3)OCO4)CC2)cc1	2.9	0.2	-3.33*
CCOc1ccc(/C=C(\C#N)C(=O)Nc2cccnc2)cc1	3.3	-1.1	nt
c1ccc(CCn2nnnc2C(c2cccs2)N2CCN(Cc3ccc4c(c3)OCO4)CC2)cc1 (centres undefined)	3.7	-2.8	-3.06*
O=C(OCC(=O)N1CCN(C(=O)c2ccco2)CC1)c1ccccc1OCc1ccc(Cl)cc1	4.0	-3.2	0.435
Cc1c(N2C(=O)/C(=C/C3CC=CCC3)SC2=S)c(=O)n(-c2ccccc2)n1C (centres undefined)	nt	-0.3	nt
Cc1ccc2c(c1)C=CC(C#N)N2C(=O)c1ccccc1 (centres undefined)	33.3*	56.3*	-1.13
S=C(NNc1ccc2ccccc2c1)NC1CCCCC1	4.7	2.2	nt
COc1ccc(C(=O)NC(C(=O)NCCc2ccc3c(c2)OCCO3)C(C)C)cc1 (centres undefined)	0.7	-0.2	0.132
COc1ccc(N=CC2=C(O)CC(c3ccccc3)CC2=O)c(OC)c1 (centres undefined)	27.1*	nt	nt
